Measurements published in ChEMBL document CHEMBL3227968, “Synthesis and antitumor activity of water-soluble (2-chloroethyl)nitrosoureas” (1979).
The source made the active and inactive calls. No cut-off for these calls is given here.

Tests used:
[1] = tested on: L1210; test: Antitumor activity against mouse L1210 cells allografted in mouse assessed as mouse survival after 30 days at 2 mg/kg, ip qd for 8 days relative to control; format: functional, organism-based; parameters: dose 2 mg/kg
Procedure, shortened: (§1)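 L1210 leukemia, 10⁶ cells implanted ip per mouse. Dosing ip once daily for 8 days starting day 1, with solutions prepared fresh daily. Six mice per dose level. Survivors counted at day 30. Median survival time also recorded as %T/C = (MST treated/MST control) × 100, with T/C > 125 taken as significant.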

[2] = tested on: L1210; test: Antitumor activity against mouse L1210 cells allografted in mouse assessed as mouse survival after 30 days at 1 mg/kg, ip qd for 8 days relative to control; format: functional, organism-based; parameters: dose 1 mg/kg; procedure, shortened: as §1
[3] = tested on: L1210; test: Antitumor activity against mouse L1210 cells allografted in mouse assessed as mouse survival after 30 days at 0.5 mg/kg, ip qd for 8 days relative to control; format: functional, organism-based; parameters: dose 0.5 mg/kg; procedure, shortened: as §1
[4] = tested on: L1210; test: Antitumor activity against mouse L1210 cells allografted in mouse assessed as mouse survival after 30 days at 0.25 mg/kg, ip qd for 8 days relative to control; format: functional, organism-based; parameters: dose 0.25 mg/kg; procedure, shortened: as §1
[5] = tested on: L1210; test: Antitumor activity against mouse L1210 cells allografted in mouse assessed as median survival time at 32 mg/kg, ip qd for 8 days relative to control; format: functional; conditions: route intraperitoneal
Procedure, shortened: (§2)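 L1210 leukemia, 10⁶ cells per mouse implanted ip. Dosing ip once daily for 8 days from day 1, with solutions prepared fresh daily. Read-out: median survival time as %T/C = (MST treated/MST control) × 100, with T/C > 125 taken as significant inhibition. Survivors counted at 30 days, six mice per dose.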

[6] = tested on: L1210; test: Antitumor activity against mouse L1210 cells allografted in mouse assessed as tumor inhibition at 16 mg/kg, ip qd for 8 days relative to control; format: functional; conditions: route intraperitoneal; procedure, shortened: as §2
[7] = tested on: L1210; test: Antitumor activity against mouse L1210 cells allografted in mouse assessed as tumor inhibition at 8 mg/kg, ip qd for 8 days relative to control; format: functional; conditions: route intraperitoneal; procedure, shortened: as §2
[8] = tested on: L1210; test: Antitumor activity against mouse L1210 cells allografted in mouse assessed as tumor inhibition at 4 mg/kg, ip qd for 8 days relative to control; format: functional; conditions: route intraperitoneal; procedure, shortened: as §2
[9] = tested on: L1210; test: Antitumor activity against mouse L1210 cells allografted in mouse assessed as tumor inhibition at 2 mg/kg, ip qd for 8 days relative to control; format: functional; conditions: route intraperitoneal; procedure, shortened: as §2
[10] = tested on: L1210; test: Antitumor activity against mouse L1210 cells allografted in mouse assessed as tumor inhibition at 1 mg/kg, ip qd for 8 days relative to control; format: functional; conditions: route intraperitoneal; procedure, shortened: as §2
[11] = tested on: L1210; test: Antitumor activity against mouse L1210 cells allografted in mouse assessed as tumor inhibition at 0.5 mg/kg, ip qd for 8 days relative to control; format: functional; conditions: route intraperitoneal; procedure, shortened: as §2
[12] = tested on: L1210; test: Antitumor activity against mouse L1210 cells allografted in mouse assessed as tumor inhibition at 0.25 mg/kg, ip qd for 8 days relative to control; format: functional; conditions: route intraperitoneal; procedure, shortened: as §2
[13] = tested on: L1210; test: Antitumor activity against mouse L1210 cells allografted in mouse assessed as mouse survival after 30 days at 32 mg/kg, ip qd for 8 days relative to control; format: functional, organism-based; parameters: dose 32 mg/kg; procedure, shortened: as §1
[14] = tested on: L1210; test: Antitumor activity against mouse L1210 cells allografted in mouse assessed as mouse survival after 30 days at 8 mg/kg, ip qd for 8 days relative to control; format: functional, organism-based; parameters: dose 8 mg/kg; procedure, shortened: as §1
[15] = tested on: L1210; test: Antitumor activity against mouse L1210 cells allografted in mouse assessed as mouse survival after 30 days at 16 mg/kg, ip qd for 8 days relative to control; format: functional, organism-based; parameters: dose 16 mg/kg; procedure, shortened: as §1
[16] = tested on: L1210; test: Antitumor activity against mouse L1210 cells allografted in mouse assessed as mouse survival after 30 days at 4 mg/kg, ip qd for 8 days relative to control; format: functional, organism-based; parameters: dose 4 mg/kg; procedure, shortened: as §1
[17] = tested on: L1210; test: Antitumor activity against mouse L1210 cells allografted in mouse assessed as median survival time at 32 mg/kg, ip single dose relative to control; format: functional; conditions: route intraperitoneal
Procedure, shortened: (§3)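 L1210 leukemia, 10⁶ cells per mouse inoculated ip. Single ip dose given on day 1. Median survival time expressed as %T/C = (MST treated/MST control) × 100, with T/C > 125 counted as significant. Mice surviving at 30 days were recorded, six mice per treatment dose.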

[18] = tested on: L1210; test: Antitumor activity against mouse L1210 cells allografted in mouse assessed as tumor inhibition at 16 mg/kg, ip single dose relative to control; format: functional; conditions: route intraperitoneal; procedure, shortened: as §3
[19] = tested on: L1210; test: Antitumor activity against mouse L1210 cells allografted in mouse assessed as tumor inhibition at 8 mg/kg, ip single dose relative to control; format: functional; conditions: route intraperitoneal; procedure, shortened: as §3
[20] = tested on: L1210; test: Antitumor activity against mouse L1210 cells allografted in mouse assessed as tumor inhibition at 4 mg/kg, ip single dose relative to control; format: functional; conditions: route intraperitoneal; procedure, shortened: as §3
[21] = tested on: L1210; test: Antitumor activity against mouse L1210 cells allografted in mouse assessed as tumor inhibition at 2 mg/kg, ip single dose relative to control; format: functional; conditions: route intraperitoneal; procedure, shortened: as §3
[22] = tested on: L1210; test: Antitumor activity against mouse L1210 cells allografted in mouse assessed as mouse survival after 30 days at 32 mg/kg, ip single dose relative to control; format: functional, organism-based; parameters: dose 32 mg/kg
Procedure, shortened: (§4)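 L1210 leukemia, 10⁶ cells implanted ip per mouse. One ip dose given on day 1. Six mice per dose level. Survivors counted at day 30. Median survival time also recorded as %T/C = (MST treated/MST control) × 100, with T/C > 125 taken as significant.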

[23] = tested on: L1210; test: Antitumor activity against mouse L1210 cells allografted in mouse assessed as mouse survival after 30 days at 8 mg/kg, ip single dose relative to control; format: functional, organism-based; parameters: dose 8 mg/kg; procedure, shortened: as §4
[24] = tested on: L1210; test: Antitumor activity against mouse L1210 cells allografted in mouse assessed as mouse survival after 30 days at 4 mg/kg, ip single dose relative to control; format: functional, organism-based; parameters: dose 4 mg/kg; procedure, shortened: as §4
[25] = tested on: L1210; test: Antitumor activity against mouse L1210 cells allografted in mouse assessed as mouse survival after 30 days at 2 mg/kg, ip single dose relative to control; format: functional, organism-based; parameters: dose 2 mg/kg; procedure, shortened: as §4
[26] = tested on: L1210; test: Antitumor activity against mouse L1210 cells allografted in mouse assessed as tumor inhibition at 128 mg/kg, ip single dose relative to control; format: functional; conditions: route intraperitoneal; procedure, shortened: as §3
[27] = tested on: L1210; test: Antitumor activity against mouse L1210 cells allografted in mouse assessed as tumor inhibition at 64 mg/kg, ip single dose relative to control; format: functional; conditions: route intraperitoneal; procedure, shortened: as §3
[28] = tested on: L1210; test: Antitumor activity against mouse L1210 cells allografted in mouse assessed as tumor inhibition at 1 mg/kg, ip single dose relative to control; format: functional; conditions: route intraperitoneal; procedure, shortened: as §3
[29] = tested on: L1210; test: Antitumor activity against mouse L1210 cells allografted in mouse assessed as mouse survival after 30 days at 128 mg/kg, ip single dose relative to control; format: functional, organism-based; parameters: dose 128 mg/kg; procedure, shortened: as §4
[30] = tested on: L1210; test: Antitumor activity against mouse L1210 cells allografted in mouse assessed as mouse survival after 30 days at 16 mg/kg, ip single dose relative to control; format: functional, organism-based; parameters: dose 16 mg/kg; procedure, shortened: as §4
[31] = tested on: L1210; test: Antitumor activity against mouse L1210 cells allografted in mouse assessed as mouse survival after 30 days at 1 mg/kg, ip single dose relative to control; format: functional, organism-based; parameters: dose 1 mg/kg; procedure, shortened: as §4

Structure (SMILES) | Survival [1] | Survival [2] | Survival [3] | Survival [4] | T/C [5] | T/C [6] | T/C [7] | T/C [8] | T/C [9] | T/C [10] | T/C [11] | T/C [12] | T/C [17] | T/C [18] | T/C [19] | T/C [20] | T/C [21] | Survival [23] | Survival [24] | Survival [25] | other results
O=NN(CCCl)C(=O)N[C@H]1[C@H](O)[C@H](O)[C@@H](O)[C@@H]1O | inactive | inactive | inactive | inactive | 171% | >471% | 243% | 207% | 221% | 157% | 114% | 144% | – | – | – | – | – | – | – | – | Survival [13]: inactive; Survival [14]: inactive
O=NN(CCCl)C(=O)N[C@H]1[C@H](O)[C@@H](O)[C@@H](O)[C@@H]1O | inactive | inactive | inactive | inactive | 143% | 171% | 336% | 229% | 171% | 114% | 107% | 100% | – | – | – | – | – | – | – | – | Survival [13]: inactive; Survival [15]: inactive; Survival [16]: inactive
O=NN(CCCl)C(=O)N[C@H]1[C@@H](O)[C@@H](O)[C@H](NC(=O)N(CCCl)N=O)[C@@H](O)[C@@H]1O | – | – | – | – | – | – | – | – | – | – | – | – | 136% | >471% | 214% | 171% | 150% | inactive | inactive | inactive | Survival [22]: inactive
O=NN(CCCl)C(=O)N[C@H]1[C@@H](O)[C@@H](O)[C@H](NC(=O)N(CCCl)N=O)[C@H](O)[C@@H]1O | – | – | – | – | – | – | – | – | – | – | – | – | >471% | >243% | 171% | 136% | 129% | inactive | inactive | inactive | T/C [26]: 293%; T/C [27]: 286%; T/C [28]: 114%; Survival [29]: inactive; Survival [30]: inactive; Survival [31]: inactive
O=NN(CCCl)C(=O)N[C@@H]1[C@H](O)[C@H](NC(=O)N(CCCl)N=O)[C@@H](O)[C@H](O)[C@H]1O | – | – | – | – | – | – | – | – | – | – | – | – | 214% | 179% | 171% | 114% | 121% | inactive | inactive | inactive | T/C [26]: 86%; T/C [27]: 250%; T/C [28]: 100%; Survival [29]: inactive; Survival [22]: inactive; Survival [30]: inactive; Survival [31]: inactive
O=NN(CCCl)C(=O)NCCCl [CARMUSTINE] | inactive | inactive | inactive | inactive | 193% | >471% | 293% | 193% | 114% | 100% | 100% | 100% | >471% | 271% | 193% | 143% | 114% | inactive | inactive | inactive | Survival [15]: Active; Survival [14]: inactive; Survival [16]: inactive
O=NN(CCCl)C(=O)N[C@H]1[C@H](O)[C@H](O)[C@H](O)[C@@H]1O | inactive | inactive | inactive | inactive | 186% | >471% | >471% | 250% | 143% | 114% | 114% | 107% | – | – | – | – | – | – | – | – | Survival [13]: inactive; Survival [15]: Active
